# Assay results as given in ChEMBL document CHEMBL2203070, “1-(3,4,5-Trimethoxyphenyl)ethane-1,2-diyl esters, a novel compound class with potent chemoreversal activity” (Bioorg Med Chem Lett, 2012).
# Key:
# [1] = Cytotoxicity against human A549 cells assessed as cell viability at 10 ug/ml; assay type: cell-based; settings: read-out: Activity
# [2] = Cytotoxicity against human KBVIN cells assessed as cell viability at 10 ug/ml; assay type: cell-based; settings: read-out: Activity
# KB = assay: Potentiation of paclitaxel-mediated cytotoxicity against human KB cells assessed as cell viability at 10 uM after 72 hrs by SRB method relative to control; assay type: functional; settings: read-out: Activity
# [3] = Cytotoxicity against human KB cells assessed as cell viability at 10 uM after 72 hrs by SRB method relative to control; assay type: cell-based; settings: read-out: Activity
# [4] = Potentiation of paclitaxel-mediated cytotoxicity against human KBVIN cells assessed as cell viability at 10 uM after 72 hrs by SRB method relative to control; assay type: functional; settings: read-out: Activity
# [5] = Cytotoxicity against human KBVIN cells assessed as cell viability at 10 uM after 72 hrs by SRB method relative to control; assay type: cell-based; settings: read-out: Activity
# [6] = Cytotoxicity against human DU145 cells assessed as cell viability at 10 ug/ml; assay type: cell-based, DU-145; settings: read-out: Activity
# [7] = Cytotoxicity against human KB cells assessed as cell viability at 10 ug/ml; assay type: cell-based; settings: read-out: Activity
# KBVIN = settings: Homo sapiens
# [8] = Potentiation of doxorubicin-mediated cytotoxicity against human KBVIN cells assessed as reduction in doxorubicin IC50 at 10 uM after 72 hrs by SRB method relative to control; assay type: functional
# Outline: (§1)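 IC50 of paclitaxel, vincristine or doxorubicin measured in KBvin cells with and without 10 μM compound; reversal fold = IC50 (drug alone)/IC50 (drug + compound); mean ± SD of three independent experiments; verapamil as reference.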
# [9] = Potentiation of vincristine-mediated cytotoxicity against human KBVIN cells assessed as reduction in vincristine IC50 at 10 uM after 72 hrs by SRB method relative to control; assay type: functional; outline: as §1
# [10] = Potentiation of paclitaxel-mediated cytotoxicity against human KBVIN cells assessed as reduction in paclitaxel IC50 at 10 uM after 72 hrs by SRB method relative to control; assay type: functional; outline: as §1
# [11] = molecular target: Multidrug resistance-associated protein 1 (Homo sapiens, UniProt P33527); assay: Inhibition of MRP-mediated Fluo3 efflux in human KBVIN cells at 10 uM incubated for 1 hr prior to Fluo3-addition measured after 2 hrs by fluorescence microscopic analysis; assay type: cell-based
# Sequence of Multidrug resistance-associated protein 1 (P33527 whole entry): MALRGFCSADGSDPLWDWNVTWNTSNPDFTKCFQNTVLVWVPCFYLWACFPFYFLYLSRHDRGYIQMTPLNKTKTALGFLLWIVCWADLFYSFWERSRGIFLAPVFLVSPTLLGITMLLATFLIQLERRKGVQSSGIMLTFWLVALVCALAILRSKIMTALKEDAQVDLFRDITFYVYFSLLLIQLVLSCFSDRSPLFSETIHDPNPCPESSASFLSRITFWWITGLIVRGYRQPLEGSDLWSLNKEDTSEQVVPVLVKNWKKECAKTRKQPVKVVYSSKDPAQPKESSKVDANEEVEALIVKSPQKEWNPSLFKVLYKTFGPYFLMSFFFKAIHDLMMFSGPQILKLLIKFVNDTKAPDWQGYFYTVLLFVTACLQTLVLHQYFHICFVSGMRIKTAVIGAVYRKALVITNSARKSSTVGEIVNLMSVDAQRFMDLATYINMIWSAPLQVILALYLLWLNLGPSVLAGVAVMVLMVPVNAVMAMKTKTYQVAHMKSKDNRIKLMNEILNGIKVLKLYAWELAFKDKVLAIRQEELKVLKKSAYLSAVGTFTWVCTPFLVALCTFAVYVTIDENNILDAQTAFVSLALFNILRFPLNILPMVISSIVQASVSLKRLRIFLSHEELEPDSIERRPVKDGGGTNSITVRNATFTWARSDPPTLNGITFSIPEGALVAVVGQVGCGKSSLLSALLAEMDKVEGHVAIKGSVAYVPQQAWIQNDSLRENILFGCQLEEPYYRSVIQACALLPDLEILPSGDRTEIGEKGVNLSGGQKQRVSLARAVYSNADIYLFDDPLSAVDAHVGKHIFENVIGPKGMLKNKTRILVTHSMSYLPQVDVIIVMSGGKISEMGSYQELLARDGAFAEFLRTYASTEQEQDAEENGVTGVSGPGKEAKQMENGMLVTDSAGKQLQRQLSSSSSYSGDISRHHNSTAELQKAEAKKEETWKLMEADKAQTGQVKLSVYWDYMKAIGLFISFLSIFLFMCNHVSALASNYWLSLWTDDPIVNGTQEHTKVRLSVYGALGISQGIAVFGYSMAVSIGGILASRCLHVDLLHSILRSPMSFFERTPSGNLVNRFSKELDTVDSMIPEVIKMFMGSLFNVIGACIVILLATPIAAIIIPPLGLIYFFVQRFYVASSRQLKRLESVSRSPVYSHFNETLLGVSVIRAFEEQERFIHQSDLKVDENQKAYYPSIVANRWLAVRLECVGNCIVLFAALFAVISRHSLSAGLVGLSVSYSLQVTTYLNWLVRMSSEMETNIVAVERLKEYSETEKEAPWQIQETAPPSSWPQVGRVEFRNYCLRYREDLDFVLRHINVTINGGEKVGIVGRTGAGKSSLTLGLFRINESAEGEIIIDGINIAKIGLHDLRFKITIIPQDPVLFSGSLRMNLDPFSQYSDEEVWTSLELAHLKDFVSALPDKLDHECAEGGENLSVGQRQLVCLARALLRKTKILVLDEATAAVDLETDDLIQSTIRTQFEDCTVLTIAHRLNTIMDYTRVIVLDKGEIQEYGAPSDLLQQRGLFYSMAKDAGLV
# Outline: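 KB or KBvin cells pretreated 1 h with compound or DMSO, then Fluo-3 AM (fluorogenic MRP substrate) added for 2 h; intracellular Fluo-3 retention judged by fluorescence microscopy.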
# [12] = Potentiation of vincristine-mediated cytotoxicity against human KBVIN cells assessed as reduction in vincristine IC50 at 10 uM after 72 hrs by SRB method relative to verapamil; assay type: functional; outline: as §1
Structure (SMILES),viability at 10 ug/ml [1] [%],viability at 10 ug/ml [2] [%],viability at 10 µM (KB) [%],"viability at 72 h, 10 µM [3] [%]",viability at 10 µM [4] [%],"viability at 72 h, 10 µM [5] [%]",viability at 10 ug/ml [6] [%],viability at 10 ug/ml [7] [%],Flu intensity (KBVIN),fold change (FC) [8],fold change (FC) [9],fold change (FC) [10],inhibition (INH) [11],fold change (FC) [12]
COc1cc(C(COC(C)=O)OC(C)=O)cc(OC)c1OC (stereo not given),> 80,> 80,96,98,92,91.5,> 80,> 80,–,–,–,–,–,–
C/C=C/C(=O)OCC(OC(=O)CCCCCCCCCCC)c1cc(OC)c(OC)c(OC)c1 (stereo not given),51.1,41.1,83.9,91.1,44,79.9,41.9,76.2,–,–,–,–,–,–
COc1ccc(/C=C/C(=O)OCC(OC(=O)/C=C/c2ccccc2)c2cc(OC)c(OC)c(OC)c2I)cc1OC (stereo not given),> 80,> 80,76.5,85.9,0,95.3,> 80,> 80,414,23,620,166,–,–
C/C=C/C=C/C(=O)OCC(OC(=O)/C=C/C=C/C)c1cc(OC)c(OC)c(OC)c1 (stereo not given),49.6,50.1,76.8,91.2,31.3,81.5,40.8,74.7,–,–,–,–,–,–
COc1cc(C(O)COC(=O)C2CCCCC2)cc(OC)c1OC (stereo not given),> 80,> 80,96.7,98.9,103,110,> 80,> 80,–,–,–,–,–,–
COc1cc(C(O)CO)c(I)c(OC)c1OC (stereo not given),> 80,> 80,97,95.1,91.8,90,> 80,> 80,–,–,–,–,–,–
COc1cc(C(=O)OCC(O)c2cc(OC)c(OC)c(OC)c2I)cc(OC)c1OC (stereo not given),> 80,> 80,75.7,77,0,83.3,> 80,> 80,226,51,798,164,–,–
COc1cc(C(=O)OCC(O[Si](C)(C)C(C)(C)C)c2cc(OC)c(OC)c(OC)c2I)cc(OC)c1OC (stereo not given),37,36.7,58,64.2,19.6,41,0,26.1,–,–,–,–,–,–
COc1ccc(CCN(C)CCCC(C#N)(c2ccc(OC)c(OC)c2)C(C)C)cc1OC (stereo not given) [VERAPAMIL],–,–,–,–,–,–,–,–,–,6,97,72,–,–
COc1cc(C(O)CO)cc(OC)c1OC (stereo not given),> 80,> 80,96.8,101,99,92.4,> 80,> 80,–,–,–,–,–,–
COc1cc(C(=O)OCC(O[Si](C)(C)C(C)(C)C)c2cc(OC)c(OC)c(OC)c2)cc(OC)c1OC (stereo not given),> 80,> 80,70.3,83.9,12.3,74.3,> 80,> 80,184,79,1684,216,Active,–
COc1cc(C(=O)OCC(OC(=O)c2cc(OC)c(OC)c(OC)c2)c2cc(OC)c(OC)c(OC)c2I)cc(OC)c1OC (stereo not given),56.2,47,73.7,84.2,0,87.1,46.6,75.4,456,156,2285,141,Not Active,340
